According to ChEMBL document CHEMBL1649124, “Genetic variability among ampC genes from acinetobacter genomic species 3” (Antimicrob Agents Chemother, 2009):
In brackets after ≈: the same amount, converted by molar mass.

Legend:
[1] = tested on: CO/N=C(\C(=O)N[C@@H]1C(=O)N2C(C(=O)O)=C(COC(N)=O)CS[C@H]12)c1ccco1; assay: (§1) Activity of Acinetobacter genomosp. 3 isolate 65 ADC-14; conditions: Acinetobacter pittii
Procedure, shortened: (§2)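 AmpC genes from AG3 clinical isolates were cloned into pGEX-6P-1 and expressed as GST fusions. The mature enzyme was purified free of GST, giving a 43 kDa SDS-PAGE band of 95% purity. Kinetics were read spectrophotometrically at 25°C in PBS with 20 mg/liter BSA, three repeats. For poor substrates, Km was taken as Ki in competitive assays with Centa as reporter substrate. Vmax came from the Michaelis-Menten equation at six times Km antibiotic.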

[2] = tested on: CC(C)(O/N=C(\C(=O)N[C@@H]1C(=O)N2C(C(=O)[O-])=C(C[n+]3ccccc3)CS[C@H]12)c1csc(N)n1)C(=O)O; assay: as §1; conditions: Acinetobacter pittii; procedure, shortened: as §2
[3] = tested on: CO/N=C(\C(=O)N[C@@H]1C(=O)N2C(C(=O)O)=C(COC(C)=O)CS[C@H]12)c1csc(N)n1; assay: as §1; conditions: Acinetobacter pittii; procedure, shortened: as §2
[4] = tested on: CO[C@@]1(NC(=O)Cc2cccs2)C(=O)N2C(C(=O)O)=C(COC(N)=O)CS[C@@H]21; assay: as §1; conditions: Acinetobacter pittii; procedure, shortened: as §2
[5] = tested on: CC(=O)OCC1=C(C(=O)O)N2C(=O)[C@@H](NC(=O)Cc3cccs3)[C@H]2SC1; assay: as §1; conditions: Acinetobacter pittii; procedure, shortened: as §2
[6] = tested on: C[C@H]1[C@H](NC(=O)/C(=N\OC(C)(C)C(=O)O)c2csc(N)n2)C(=O)N1S(=O)(=O)O; assay: as §1; conditions: Acinetobacter pittii; procedure, shortened: as §2
[7] = tested on: CO/N=C(\C(=O)N[C@@H]1C(=O)N2C(C(=O)O)=C(COC(N)=O)CS[C@H]12)c1ccco1; assay: (§3) Ratio of Kcat to Km for Acinetobacter genomosp. 3 isolate 65 ADC-14; conditions: Acinetobacter pittii; procedure, shortened: as §2
[8] = tested on: CC(C)(O/N=C(\C(=O)N[C@@H]1C(=O)N2C(C(=O)[O-])=C(C[n+]3ccccc3)CS[C@H]12)c1csc(N)n1)C(=O)O; assay: as §3; conditions: Acinetobacter pittii; procedure, shortened: as §2
[9] = tested on: CO/N=C(\C(=O)N[C@@H]1C(=O)N2C(C(=O)O)=C(COC(C)=O)CS[C@H]12)c1csc(N)n1; assay: as §3; conditions: Acinetobacter pittii; procedure, shortened: as §2
[10] = tested on: CO[C@@]1(NC(=O)Cc2cccs2)C(=O)N2C(C(=O)O)=C(COC(N)=O)CS[C@@H]21; assay: as §3; conditions: Acinetobacter pittii; procedure, shortened: as §2
[11] = tested on: CC(=O)OCC1=C(C(=O)O)N2C(=O)[C@@H](NC(=O)Cc3cccs3)[C@H]2SC1; assay: as §3; conditions: Acinetobacter pittii; procedure, shortened: as §2
Escherichia coli [12] = assay: Antibacterial activity against Escherichia coli DH5alpha carrying ampC gene of Acinetobacter genomosp. 3 isolate 109 by Etest method; type: functional
Procedure, shortened: (§4)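 E. coli DH5α expressing the AG3 isolate ampC gene, PCR-amplified (high-fidelity system, 28 cycles) and cloned into BamHI/HindIII sites of pBGS18 (kanamycin marker) under the CTX-M-14 β-lactamase promoter. Grown at 37°C in LB, with kanamycin 50 µg/ml when needed. β-Lactam MICs determined by Etest per the manufacturer's instructions.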

Acinetobacter pittii [13] = assay: Antibacterial activity against Acinetobacter genomosp. 3 isolate 56 by Etest method; type: functional
Procedure, shortened: (§5)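 MICs for AG3 clinical isolates were read by Etest following the manufacturer's instructions. Isolates were stored at –80°C in 10% Brucella glycerol broth before testing.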

Escherichia coli [14] = assay: Antibacterial activity against Escherichia coli DH5alpha carrying ampC gene of Acinetobacter genomosp. 3 isolate 14 by Etest method; type: functional; procedure, shortened: as §4
Acinetobacter pittii [15] = assay: Antibacterial activity against Acinetobacter genomosp. 3 isolate 90 by Etest method; type: functional; procedure, shortened: as §5
Acinetobacter pittii [16] = assay: Antibacterial activity against Acinetobacter genomosp. 3 isolate 103 by Etest method; type: functional; procedure, shortened: as §5
Acinetobacter pittii [17] = assay: Antibacterial activity against Acinetobacter genomosp. 3 isolate 21 by Etest method; type: functional; procedure, shortened: as §5
Escherichia coli [18] = assay: Antibacterial activity against Escherichia coli DH5alpha carrying ampC gene of Acinetobacter genomosp. 3 isolate 195 by Etest method; type: functional; procedure, shortened: as §4
Acinetobacter pittii [19] = assay: Antibacterial activity against Acinetobacter genomosp. 3 isolate 195 by Etest method; type: functional; procedure, shortened: as §5
Acinetobacter pittii [20] = assay: Antibacterial activity against Acinetobacter genomosp. 3 isolate 60 by Etest method; type: functional; procedure, shortened: as §5
Escherichia coli [21] = assay: Antibacterial activity against Escherichia coli DH5alpha carrying ampC gene of Acinetobacter genomosp. 3 isolate 56 by Etest method; type: functional; procedure, shortened: as §4
Escherichia coli [22] = assay: Antibacterial activity against Escherichia coli DH5alpha by Etest method; type: functional
Procedure, shortened: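 E. coli DH5α host strain, grown at 37°C in LB medium. MICs of β-lactams determined by Etest following the manufacturer's instructions.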

Acinetobacter pittii [23] = assay: Antibacterial activity against Acinetobacter genomosp. 3 isolate 128 by Etest method; type: functional; procedure, shortened: as §5
Acinetobacter pittii [24] = assay: Antibacterial activity against Acinetobacter genomosp. 3 isolate 20 by Etest method; type: functional; procedure, shortened: as §5
Acinetobacter pittii [25] = assay: Antibacterial activity against Acinetobacter genomosp. 3 isolate 52 by Etest method; type: functional; procedure, shortened: as §5
Acinetobacter pittii [26] = assay: Antibacterial activity against Acinetobacter genomosp. 3 isolate 65 by Etest method; type: functional; procedure, shortened: as §5
Acinetobacter pittii [27] = assay: Antibacterial activity against Acinetobacter genomosp. 3 isolate 67 by Etest method; type: functional; procedure, shortened: as §5
Escherichia coli [28] = assay: Antibacterial activity against Escherichia coli DH5alpha carrying ampC gene of Acinetobacter genomosp. 3 isolate 20 by Etest method; type: functional; procedure, shortened: as §4
Escherichia coli [29] = assay: Antibacterial activity against Escherichia coli DH5alpha carrying ampC gene of Acinetobacter genomosp. 3 isolate 103 by Etest method; type: functional; procedure, shortened: as §4
Acinetobacter pittii [30] = assay: Antibacterial activity against Acinetobacter genomosp. 3 isolate 243 by Etest method; type: functional; procedure, shortened: as §5
Escherichia coli [31] = assay: Antibacterial activity against Escherichia coli DH5alpha carrying ampC gene of Acinetobacter genomosp. 3 isolate 69 by Etest method; type: functional; procedure, shortened: as §4
Acinetobacter pittii [32] = assay: Antibacterial activity against Acinetobacter genomosp. 3 isolate 69 by Etest method; type: functional; procedure, shortened: as §5
Acinetobacter pittii [33] = assay: Antibacterial activity against Acinetobacter genomosp. 3 isolate 109 by Etest method; type: functional; procedure, shortened: as §5
Escherichia coli [34] = assay: Antibacterial activity against Escherichia coli DH5alpha carrying ampC gene of Acinetobacter genomosp. 3 isolate 65 by Etest method; type: functional; procedure, shortened: as §4
Acinetobacter pittii [35] = assay: Antibacterial activity against Acinetobacter genomosp. 3 isolate 14 by Etest method; type: functional; procedure, shortened: as §5

Question: Which Km [1] does the source give for “ADC-14 protein (Acinetobacter genomosp. 3) (from UniProt Q0VTR6)” here?
Answer: 0.02 µM

Question: What about the kcat [1] of the same molecule?
Answer: 0.01 s⁻¹

Question: And the Km [2]?
Answer: 26.1 µM

Question: And the kcat [2]?
Answer: 0.01 s⁻¹

Question: And the Km [3]?
Answer: 0.08 µM

Question: And the kcat [3]?
Answer: 0.004 s⁻¹

Question: What about the Km [4] of the same molecule?
Answer: 0.02 µM

Question: And the kcat [4]?
Answer: 0.02 s⁻¹

Question: And the Km [5]?
Answer: 6.73 µM

Question: What about the kcat [5] of the same molecule?
Answer: 56.5 s⁻¹

Question: What about the Km [6] of the same molecule?
Answer: 6.01 µM

Question: What about the kcat/Km [7] of the same molecule?
Answer: 529000 M⁻¹ s⁻¹

Question: And the kcat/Km [8]?
Answer: 380 M⁻¹ s⁻¹

Question: What about the kcat/Km [9] of the same molecule?
Answer: 48200 M⁻¹ s⁻¹

Question: What about the kcat/Km [10] of the same molecule?
Answer: 941000 M⁻¹ s⁻¹

Question: What about the kcat/Km [11] of the same molecule?
Answer: 8.4e+06 M⁻¹ s⁻¹

Question: Which results are given for `CO/N=C(\C(=O)N[C@@H]1C(=O)N2C(C(=O)O)=C(COC(N)=O)CS[C@H]12)c1ccco1` [CEFUROXIME]?
Answer: MIC (Escherichia coli [12]): 32 µg/mL (≈ 75.4 µM); MIC (Acinetobacter pittii [13]): 16 µg/mL (≈ 37.7 µM); MIC (Escherichia coli [14]): 64 µg/mL (≈ 151 µM); MIC (Acinetobacter pittii [15]): 16 µg/mL (≈ 37.7 µM); MIC (Acinetobacter pittii [16]): 48 µg/mL (≈ 113 µM); MIC (Acinetobacter pittii [17]): 48 µg/mL (≈ 113 µM); MIC (Escherichia coli [18]): 48 µg/mL (≈ 113 µM); MIC (Acinetobacter pittii [19]): 64 µg/mL (≈ 151 µM); MIC (Acinetobacter pittii [20]): 64 µg/mL (≈ 151 µM); MIC (Escherichia coli [21]): 48 µg/mL (≈ 113 µM); MIC (Escherichia coli [22]): 1.5 µg/mL (≈ 3.53 µM); MIC (Acinetobacter pittii [23]): 32 µg/mL (≈ 75.4 µM); MIC (Acinetobacter pittii [24]): 48 µg/mL (≈ 113 µM); MIC (Acinetobacter pittii [25]): 32 µg/mL (≈ 75.4 µM); MIC (Acinetobacter pittii [26]): 24 µg/mL (≈ 56.6 µM); MIC (Acinetobacter pittii [27]): 48 µg/mL (≈ 113 µM); MIC (Escherichia coli [28]): 96 µg/mL (≈ 226 µM); MIC (Escherichia coli [29]): 64 µg/mL (≈ 151 µM); MIC (Acinetobacter pittii [30]): 32 µg/mL (≈ 75.4 µM); MIC (Escherichia coli [31]): 32 µg/mL (≈ 75.4 µM); MIC (Acinetobacter pittii [32]): 32 µg/mL (≈ 75.4 µM); MIC (Acinetobacter pittii [33]): 32 µg/mL (≈ 75.4 µM); MIC (Escherichia coli [34]): 4 µg/mL (≈ 9.43 µM); MIC (Acinetobacter pittii [35]): 32 µg/mL (≈ 75.4 µM)
